# Experimental data published in ChEMBL document CHEMBL3797062, “Diterpenes from the Trunk of Abies holophylla and Their Potential Neuroprotective and Anti-inflammatory Activities” (J Nat Prod, 2016).
# Active and inactive are the calls of the source. The rule behind the calls is not given here.
# Assays:
# [1] = Cytotoxicity in rat C6 cells assessed as cell viability at 20 uM after 24 hrs by MTT assay; format: cell-based; conditions: read-out: Activity
# Outline: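 C6 glioma cells seeded at 1 × 10^5 cells/well. After 24 h, switched to serum-free DMEM with compound at 20 μM for a further 24 h. Viability by MTT, expressed as % of untreated control. Means ± SD of three independent experiments.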
# C6 (Rattus norvegicus) = assay: Neuroprotective activity in rat C6 glioma cells assessed as induction of NGF release at 20 uM for 24 hrs
# C6 = assay: Neuroprotective activity in rat C6 cells assessed as induction of NGF release at 20 uM after 24 hrs by ELISA; format: functional
# Outline: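 C6 glioma cells seeded at 1 × 10^5 cells/well. After 24 h, treated with compound at 20 μM in serum-free DMEM for a further 24 h. NGF secreted into the conditioned medium quantified by ELISA and expressed as % of untreated control (100%). 6-Shogaol positive control. Means ± SD of three independent experiments run in triplicate.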
# BV-2 = assay: (§1) Antiinflammatory activity in mouse BV2 cells assessed as inhibition of LPS-induced NO production after 24 hrs by Griess assay; format: functional, cell-based
# Outline: (§2)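 BV2 microglia seeded at 4 × 10^4 cells/well, given compound at various concentrations with LPS (100 ng/mL), incubated 24 h. Nitrite in the medium read with Griess reagent (0.1% N-1-naphthylethylenediamine dihydrochloride, 1% sulfanilamide in 5% phosphoric acid, equal volume of supernatant), absorbance at 570 nm after 10 min. Sodium nitrite standard curve. IC50 derived. L-NMMA positive control.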
# A549 = assay: Cytotoxicity in human A549 cells by SRB assay; format: functional, cell-based
# [2] = Cytotoxicity in human SKOV3 cells by SRB assay; format: functional, cell-based; conditions: SK-OV-3
# SK-MEL-2 = assay: Cytotoxicity in human SK-MEL-2 cells by SRB assay; format: functional, cell-based
# [3] = Cytotoxicity in human HCT116 cells by SRB assay; format: functional, cell-based; conditions: HCT-116
# [4] = as §1; format: functional, cell-based; conditions: BV-2, 24 h; outline: as §2
# [5] = Cytotoxicity in LPS-activated mouse BV2 cells assessed as cell viability at 20 uM after 24 hrs by MTT assay; format: cell-based; conditions: bv-2, 24 h
# Outline: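 Mouse microglial BV2 cells were seeded at 4 × 10^4 cells/well, treated with or without compound, stimulated with LPS (100 ng/mL), and incubated for 24 h. Viability was read by MTT assay, as the reduction of yellow MTT to purple formazan by viable cells.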
Structure (SMILES),"viability at 24 h, 20 µM [1]",Activity (C6 (Rattus norvegicus)),Activity (C6),inhibition (BV-2),IC50 (A549),IC50 [2],IC50 (SK-MEL-2),IC50 [3],IC50 [4],Activity [5]
CCCCC/C=C/C(=O)CCc1ccc(O)c(OC)c1 [SHOGAOL],119%,141.8%,–,–,–,–,–,–,–,–
CC(C)c1ccc2c(c1)[C@H](O)C[C@H]1[C@](C)(CO)CCC[C@]21C,89.3%,–,177.1%,inactive,> 10 µM,> 10 µM,> 10 µM,> 10 µM,–,–
CC(C)[C@]1(O)C=C2C(=O)C[C@@H]3[C@](C)(CCC[C@@]3(C)C(=O)O)[C@H]2CC1,94.5%,–,175.6%,inactive,> 10 µM,> 10 µM,> 10 µM,> 10 µM,–,–
CO[C@H]1C(=O)C2=C[C@@](O)(C(C)C)CC[C@@H]2[C@@]2(C)CCC[C@@](C)(C(=O)O)[C@H]12,96.2%,–,170.2%,inactive,> 10 µM,> 10 µM,> 10 µM,> 10 µM,–,–
CC(C)(O)[C@]12O[C@H]1C[C@@H]1[C@@]3(C)CCC[C@@](C)(C(=O)O)[C@@H]3CC[C@@]1(O)[C@H]2O,–,–,–,inactive,> 10 µM,> 10 µM,> 10 µM,> 10 µM,–,–
CC(=O)OC[C@]1(C)CCC[C@]2(C)c3ccc(C(C)(C)O)cc3CC[C@@H]12,85.5%,–,171.3%,inactive,> 10 µM,> 10 µM,> 10 µM,> 10 µM,–,–
CC(C)c1ccc2c(c1)[C@H](O)C[C@H]1[C@](C)(COC(=O)CCC(=O)O)CCC[C@]21C [ABIESADINE F],98.2%,–,142.2%,inactive,> 10 µM,> 10 µM,> 10 µM,> 10 µM,–,–
CO[C@@]1(C(C)C)C=C2C(=O)C[C@@H]3[C@](C)(CCC[C@@]3(C)C(=O)O)[C@H]2CC1,–,–,–,inactive,> 10 µM,> 10 µM,> 10 µM,> 10 µM,–,–
CC(C)(O)[C@]12O[C@H]1C[C@H]1C(=CC[C@@H]3[C@]1(C)CCC[C@@]3(C)C(=O)O)[C@H]2O,92.5%,–,158.6%,inactive,> 10 µM,> 10 µM,> 10 µM,> 10 µM,–,–
CC(C)(O)c1ccc2c(c1)C(=O)C[C@H]1[C@](C)(C(=O)O)CCC[C@]21C,94.6%,–,161.7%,inactive,> 10 µM,> 10 µM,> 10 µM,> 10 µM,–,–
CC(C)(O)[C@]12O[C@H]1C[C@@H]1[C@@]3(C)CCC[C@@](C)(C(=O)O)[C@@H]3CC[C@@]13O[C@H]32,–,–,–,inactive,> 10 µM,> 10 µM,> 10 µM,> 10 µM,–,–
CC(C)[C@@]12C=C3[C@H](O)C[C@H]4[C@](C)(C(=O)O)CCC[C@]4(C)[C@]3(CC1)OO2,127%,–,154.3%,inactive,> 10 µM,> 10 µM,> 10 µM,> 10 µM,–,–
CC(C)c1ccc2c(c1)CC[C@H]1[C@](C)(C(=O)O)CCC[C@]21C [DEHYDROABIETIC ACID],92.3%,–,170.2%,inactive,> 10 µM,> 10 µM,> 10 µM,> 10 µM,–,–
CC(C)[C@]12O[C@H]1CC1=C(CC[C@H]3[C@](C)(C(=O)O)CCC[C@]13C)[C@H]2O,–,–,–,inactive,> 10 µM,> 10 µM,> 10 µM,> 10 µM,–,–
CC(C)[C@]12O[C@H]1C[C@@H]1[C@@]3(C)CCC[C@@](C)(C(=O)O)[C@@H]3CC[C@@]1(O)[C@H]2O,–,–,–,inactive,> 10 µM,> 10 µM,> 10 µM,> 10 µM,–,–
CC(C)[C@]12C=C3CC[C@H]4[C@](C)(C(=O)O)CCC[C@]4(C)[C@@]3(CC1)OO2,109%,–,175.9%,–,> 10 µM,> 10 µM,> 10 µM,> 10 µM,57.3 µM,Non-toxic
CC(C)c1ccc2c(c1)[C@H](O)C[C@H]1C(C)(C)CCC[C@]21C,–,–,–,inactive,> 10 µM,> 10 µM,> 10 µM,> 10 µM,–,–
CC(C)[C@]12O[C@H]1C[C@H]1C(=CC[C@@H]3[C@]1(C)CCC[C@@]3(C)C(=O)O)[C@H]2O,73.1%,–,193.9%,inactive,> 10 µM,> 10 µM,> 10 µM,> 10 µM,–,–
CO[C@]12C(=O)C[C@@H]3[C@](C)(CCC[C@@]3(C)C(=O)O)[C@H]1CC[C@@]1(C(C)C)O[C@@H]21,–,–,–,inactive,> 10 µM,> 10 µM,> 10 µM,> 10 µM,–,–
CC(C)[C@]12C=C3C(=O)C[C@H]4[C@](C)(C(=O)O)CCC[C@]4(C)[C@@]3(CC1)OO2,–,–,–,–,> 10 µM,> 10 µM,> 10 µM,> 10 µM,30.1 µM,Non-toxic
CC(C)C1=C[C@@]23CC[C@@H]4[C@](C)(CCC[C@@]4(C)C(=O)O)[C@H]2C[C@@H]1OO3,102%,–,153%,inactive,> 10 µM,> 10 µM,> 10 µM,> 10 µM,–,–
CC(C)[C@]12C=C3[C@H](O)C[C@H]4[C@](C)(C(=O)O)CCC[C@]4(C)[C@@]3(CC1)OO2,–,–,–,inactive,> 10 µM,> 10 µM,> 10 µM,> 10 µM,–,–
CO[C@@]1(C(C)C)C=C2[C@H](O)C[C@@H]3[C@](C)(CCC[C@@]3(C)C(=O)O)[C@H]2CC1,78.1%,–,169.4%,inactive,> 10 µM,> 10 µM,> 10 µM,> 10 µM,–,–
CC(C)c1ccc2c(c1)C(=O)C[C@H]1[C@](C)(C(=O)O)CCC[C@]21C,104%,–,201.8%,inactive,> 10 µM,> 10 µM,> 10 µM,> 10 µM,–,–
CC(C)c1ccc2c(c1)[C@@H](O)C[C@H]1[C@](C)(C(=O)O)CCC[C@]21C,96.2%,–,165.1%,inactive,> 10 µM,> 10 µM,> 10 µM,> 10 µM,–,–
CC(C)c1ccc2c(c1)[C@H](O)C[C@H]1[C@](C)(C(=O)O)CCC[C@]21C,101%,–,204.3%,inactive,> 10 µM,> 10 µM,> 10 µM,> 10 µM,–,–
CC(C)[C@@]12CC[C@@H]3[C@@]4(C)CCC[C@@](C)(C(=O)O)[C@@H]4CC(=O)[C@]3(O)[C@@H]1O2,91.4%,–,155%,inactive,> 10 µM,> 10 µM,> 10 µM,> 10 µM,–,–
CC(C)C1=C[C@@]2(O)CC[C@@H]3[C@](C)(CCC[C@@]3(C)C(=O)O)[C@H]2CC1=O,91.2%,–,166.1%,–,> 10 µM,> 10 µM,> 10 µM,> 10 µM,56.1 µM,Non-toxic
CC(C)(O)c1ccc2c(c1)CC[C@H]1[C@](C)(C(=O)O)CCC[C@]21C,94.3%,–,152.9%,inactive,> 10 µM,> 10 µM,> 10 µM,> 10 µM,–,–
COc1cc([C@@H]2c3cc4c(cc3[C@@H](O[C@@H]3O[C@@H]5CO[C@@H](C)O[C@H]5[C@H](O)[C@H]3O)[C@H]3COC(=O)[C@H]23)OCO4)cc(OC)c1O [ETOPOSIDE],–,–,–,–,1.4 µM,2.6 µM,1.5 µM,1 µM,–,–
